The record followed here is ChEMBL document CHEMBL1158523, “Piperidine-based heterocyclic oxalyl amides as potent p38 alpha MAP kinase inhibitors” (Bioorg Med Chem Lett, 2010).

Assay [1] addresses Mitogen-activated protein kinase 14 (Homo sapiens, UniProt Q16539). Kind of assay: Inhibition of human p38alpha after 60 mins. In short, it runs like this:
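Radiometric kinase assay measuring incorporation of γ-32P-ATP into biotinylated peptide substrate by human p38α (5 nM). 60 min at 30 °C, phosphoric acid stop, streptavidin capture, scintillation counting; background-subtracted IC50 versus no-inhibitor controls.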

The subject of assay [2] is Blood. Kind of assay: Inhibition of LPS-induced TNFalpha production in human diluted whole blood at 1 uM after 2 hrs by ELISA. The class given is functional.
The test system of assay [3] is Blood. Kind of assay: Inhibition of LPS-induced TNFalpha production in human diluted whole blood after 2 hrs by ELISA. The class given is functional, tissue-based.
Assay [4] relates to Blood. Kind of assay: Inhibition of LPS-induced TNFalpha production in human diluted whole blood at 0.3 uM after 2 hrs by ELISA. The class given is functional.

pIC50: −log10 of the molar value. Some results are limits rather than exact numbers.

Sequence of Mitogen-activated protein kinase 14 (Q16539 whole entry): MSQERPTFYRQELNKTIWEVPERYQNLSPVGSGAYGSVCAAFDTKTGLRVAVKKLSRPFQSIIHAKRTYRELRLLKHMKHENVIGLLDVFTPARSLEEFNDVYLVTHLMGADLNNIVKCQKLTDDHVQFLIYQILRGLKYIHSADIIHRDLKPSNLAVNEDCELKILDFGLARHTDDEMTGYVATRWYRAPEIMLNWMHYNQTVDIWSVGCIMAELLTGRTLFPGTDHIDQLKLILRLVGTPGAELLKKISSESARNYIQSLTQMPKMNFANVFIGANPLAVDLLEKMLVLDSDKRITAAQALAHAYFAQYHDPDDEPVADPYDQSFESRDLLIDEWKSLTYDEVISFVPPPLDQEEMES

Turning to `COc1ccc(C(=O)C(=O)N(C)C)cc1C(=O)N1CCC(Cc2ccc(F)cc2)CC1`, the pIC50 in assay [1] is 6.02. Also, in assay [2], the inhibition at 1 µM came out at 17%.
In the case of `CN(C)C(=O)C(=O)c1c[nH]c2cc(Cl)c(C(=O)N3CCC(Cc4ccc(F)cc4)CC3)cc12`, the pIC50 in assay [1] was 7.74; in assay [3] it was 7.00.
On to `CN(C)C(=O)C(=O)c1nn(C)c2cc(Cl)c(C(=O)N3CCC(Cc4ccc(F)cc4)CC3)cc12`, for which the pIC50 in assay [1] is 7.00. This molecule also displayed an inhibition at 0.3 µM in assay [4] of 26%.
For the molecule `COc1nc2[nH]cc(C(=O)C(=O)N(C)C)c2cc1C(=O)N1CCC(Cc2ccc(F)cc2)CC1`, the pIC50 is 7.22 in assay [1] and 7.32 in assay [3].
As to `COc1cc2[nH]cc(C(=O)C(=O)N(C)C)c2cc1C(=O)N1CCC(Cc2ccc(F)cc2)CC1`, the pIC50 in assay [1] is 8.00; in assay [3], 7.52.
For `COc1cc2occ(C(=O)C(=O)N(C)C)c2cc1C(=O)N1CCC(Cc2ccc(F)cc2)CC1`, the pIC50 in assay [1] is 6.22. The same molecule came in with an inhibition at 1 µM in assay [2] of 10%.
As to `CN(C)C(=O)C(=O)c1ccc2c(c1)C=C(C(=O)N1CCC(Cc3ccc(F)cc3)CC1)C(C(F)(F)F)O2` (centres undefined), the pIC50 in assay [1] was less than 5.00.
Still for that read-out and setting: to `Cc1[nH]c2ccc(C(=O)C(=O)N(C)C)cc2c1C(=O)N1CCC(Cc2ccc(F)cc2)CC1` belongs 7.05.
